This note sets out measurements from ChEMBL document CHEMBL3407378, “Design, synthesis and biological evaluation of novel 7-alkylamino substituted benzo[a]phenazin derivatives as dual topoisomerase I/II inhibitors” (Eur J Med Chem, 2015).

pIC50: −log10 of the molar value. The source made the active and inactive calls. No cut-off for these calls is given here.

For assay [1], the target named is T1, DNA topoisomerase 1 (Homo sapiens) (UniProt P11387).
T1 sequence (whole entry): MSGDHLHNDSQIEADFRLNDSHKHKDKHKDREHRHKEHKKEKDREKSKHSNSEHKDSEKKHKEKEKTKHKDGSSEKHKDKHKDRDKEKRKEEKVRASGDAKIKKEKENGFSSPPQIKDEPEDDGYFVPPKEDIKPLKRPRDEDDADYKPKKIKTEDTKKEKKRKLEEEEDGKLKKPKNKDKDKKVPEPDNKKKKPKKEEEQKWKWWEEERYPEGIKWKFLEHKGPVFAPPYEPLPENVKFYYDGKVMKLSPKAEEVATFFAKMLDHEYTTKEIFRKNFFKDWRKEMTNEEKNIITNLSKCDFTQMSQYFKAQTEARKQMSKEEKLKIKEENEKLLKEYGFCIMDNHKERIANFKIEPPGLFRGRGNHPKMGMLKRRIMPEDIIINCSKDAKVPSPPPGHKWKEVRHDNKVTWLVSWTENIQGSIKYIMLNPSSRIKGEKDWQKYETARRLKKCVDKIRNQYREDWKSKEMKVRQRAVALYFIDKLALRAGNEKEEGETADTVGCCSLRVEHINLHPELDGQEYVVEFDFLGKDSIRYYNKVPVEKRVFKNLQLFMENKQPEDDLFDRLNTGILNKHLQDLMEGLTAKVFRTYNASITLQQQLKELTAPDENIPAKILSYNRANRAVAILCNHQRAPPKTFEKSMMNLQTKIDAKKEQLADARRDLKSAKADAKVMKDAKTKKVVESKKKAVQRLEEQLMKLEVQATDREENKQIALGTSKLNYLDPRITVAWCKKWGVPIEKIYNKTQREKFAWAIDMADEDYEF
The assay is described as follows: Inhibition of Topo 1 (unknown origin)-mediated relaxation of supercoiled pBR322 plasmid at 25 uM after 30 mins by agarose gel electrophoresis. The essentials: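 Topo I with supercoiled pBR322 and compound, 30 min at 37 °C. Stopped with SDS/bromophenol blue/glycerol dye; run on 1% agarose gel in TAE for 1 h and stained with Gel Red.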

The target in assay [2] is DNA topoisomerase 2-alpha (Homo sapiens) (UniProt P11388). The assay is described as follows: Inhibition of human Topo 2-mediated relaxation of supercoiled pBR322 plasmid at 25 to 50 uM after 30 mins by agarose gel electrophoresis.
The nature of assay [3]: Cytotoxicity against human HL60 cells after 48 hrs by MTT assay. It is filed as functional, cell-based. Conditions: HL-60, 48 h. A digest of the protocol: (§1)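 Cells seeded 1 × 10^4 per well and incubated overnight, then given compound at 0–50 µM for 48 h. MTT added (20 µL of 5 mg/mL stock) for 4 h at 37 °C; formazan dissolved in DMSO, absorbance read at 570 nm. Triplicates; IC50 from mean OD versus concentration curves.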
A general note: Formazan colour is commonly taken as a measure of viable cells.

In a further assay the test system is K562. Kind of assay: Cytotoxicity against human K562 cells after 48 hrs by MTT assay. It is filed as functional, cell-based. The settings on record: K562, 48 h. A digest of the protocol: as §1
A further assay deals with HeLa. Kind of assay: Cytotoxicity against human HeLa cells after 48 hrs by MTT assay. The format is functional, cell-based. The essentials:
as §1

In the next assay the test system is A549. Kind of assay: Cytotoxicity against human A549 cells after 48 hrs by MTT assay. It is filed as functional, cell-based. The settings on record: A549, 48 h. The essentials: as §1
The target of assay [4] is T2, DNA topoisomerase (Bos taurus) (UniProt A0JN73).
T2 sequence (whole entry): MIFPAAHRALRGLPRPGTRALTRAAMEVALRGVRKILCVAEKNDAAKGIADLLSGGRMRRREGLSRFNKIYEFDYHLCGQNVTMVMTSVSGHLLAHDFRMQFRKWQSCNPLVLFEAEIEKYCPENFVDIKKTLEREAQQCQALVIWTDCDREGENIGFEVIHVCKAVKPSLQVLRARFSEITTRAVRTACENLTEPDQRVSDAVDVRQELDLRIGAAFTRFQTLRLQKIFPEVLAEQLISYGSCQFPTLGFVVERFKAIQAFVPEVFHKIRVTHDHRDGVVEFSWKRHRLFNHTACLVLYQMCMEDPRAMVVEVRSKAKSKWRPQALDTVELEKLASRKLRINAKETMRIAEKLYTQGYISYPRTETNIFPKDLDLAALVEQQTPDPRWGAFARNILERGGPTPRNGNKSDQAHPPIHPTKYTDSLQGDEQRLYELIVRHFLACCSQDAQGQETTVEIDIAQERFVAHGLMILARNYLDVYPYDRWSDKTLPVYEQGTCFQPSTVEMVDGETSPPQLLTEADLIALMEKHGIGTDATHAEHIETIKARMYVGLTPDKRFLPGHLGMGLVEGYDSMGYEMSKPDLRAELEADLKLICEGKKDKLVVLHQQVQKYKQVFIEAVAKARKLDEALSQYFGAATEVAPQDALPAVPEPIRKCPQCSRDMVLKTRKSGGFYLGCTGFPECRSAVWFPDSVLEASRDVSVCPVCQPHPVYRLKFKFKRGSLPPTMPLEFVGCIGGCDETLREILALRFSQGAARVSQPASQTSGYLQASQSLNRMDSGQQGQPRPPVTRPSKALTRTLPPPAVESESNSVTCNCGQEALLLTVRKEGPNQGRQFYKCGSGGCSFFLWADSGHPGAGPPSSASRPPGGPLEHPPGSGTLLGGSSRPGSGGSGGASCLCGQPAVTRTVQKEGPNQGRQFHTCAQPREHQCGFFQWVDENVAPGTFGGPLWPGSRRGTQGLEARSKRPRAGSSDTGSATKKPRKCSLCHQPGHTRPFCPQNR
The assay is described as follows: Induction of calf thymus Topo 1-pBR322 DNA cleavage complex formation assessed as nicked DNA formation at 0.5 to 10 uM after 30 mins by optical density analysis. The essentials: (§2)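 Calf thymus Topo I (10 units) with 0.1 µg supercoiled pBR322 and compound (0.5–50 µM) in Topo I buffer pH 7.5, 6 min at 37 °C. Complexes trapped with SDS then NaEDTA, proteinase K 30 min at 45 °C, heated 70 °C for 2 min, 1% agarose gel with ethidium bromide. Nicked DNA quantified by optical density.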

Assay [5] has as its target T2, DNA topoisomerase (Bos taurus). The assay is described as follows: Induction of calf thymus Topo 1-pBR322 DNA cleavage complex formation assessed as nicked DNA formation at 10 uM after 30 mins by optical density analysis relative to control. A digest of the protocol:
as §2

Assay [6] has the same target. The assay is described as follows: Induction of calf thymus Topo 1-pBR322 DNA cleavage complex formation assessed as nicked DNA formation at 25 to 50 uM after 30 mins by optical density analysis relative to control. A digest of the protocol: as §2
Assay [7] has as its target T1, DNA topoisomerase 1 (Homo sapiens). The assay is described as follows: Induction of Topo 1-DNA cleavage complex formation in human HL60 cells after 1 hr by ICE assay. The format is cell-based. The settings on record: HL-60. A digest of the protocol:
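Mid-log phase HL-60 cells exposed to 2, 5 or 10 µM compound (DMSO vehicle 1.0% v/v) for 1 h, then lysed in DNAzol. DNA was ethanol-precipitated, redissolved and quantified. 2 µg DNA in 25 mM NaH2PO4 pH 6.5 was blotted onto nitrocellulose. Covalent Topo I was probed with rabbit anti-human Topo I (1:1000) and HRP secondary (1:3000), read by chemiluminescence.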

Assay [8] concerns the target DNA topoisomerase 2-alpha (Homo sapiens) (UniProt P11388). The assay is described as follows: Induction of human Topo 2-pBR322 DNA cleavage complex formation assessed as linear DNA formation at 10 to 50 uM by agarose gel electrophoresis.
The test system of assay [9] is Nucleic Acid. The assay is described as follows: Binding affinity to Escherichia coli pBR322 DNA assessed as DNA intercalation activity compound preincubated at 5 to 100 uM for 10 mins before enzyme addition by DNA unwinding assay in presence of topoisomerase 1. The format is nucleic-acid assay.
For another assay, the system named is Calf thymus DNA. The assay is described as follows: Binding affinity to calf thymus DNA at 15 uM after 5 mins by UV-vis spectrometry. The format is nucleic-acid assay. The settings on record: Bos taurus. A digest of the protocol:
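Compound at 15 µM in DPBS pH 7.4 with 1% DMSO, titrated with CT-DNA (0–24 µM, quantified at 260 nm, ε 13,200 M(bp)-1 cm-1). Equilibrated 5 min at room temperature; absorption spectra recorded 400–600 nm; Kapp derived from titration.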

The target of assay [10] is DNA topoisomerase 2-alpha (Homo sapiens) (UniProt P11388). The assay is described as follows: Inhibition of human Topo 2-mediated relaxation of supercoiled pBR322 plasmid at 25 uM after 30 mins by agarose gel electrophoresis.
The target is the same in assay [11]. Kind of assay: Inhibition of human Topo 2 ATPase domain expressed in yeast BCY123 strain at 25 uM after 1 hr by nonisotopic malachite green assay. A digest of the protocol:
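Human Topo II ATPase domain overexpressed in yeast BCY123 and purified. Assay buffer: 100 mM Tris-HCl pH 7.4, 20 mM KCl, 6 mM MgCl2. Reaction of 25 µL with compound, started with 1 mM ATP, 1 h at 37 °C. Phosphate detected with malachite green at OD620. No-enzyme background set as 100% inhibition and enzyme-only as 0%.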

The target is the same in assay [12]. Kind of assay: Competitive inhibition of human Topo 2 ATPase domain expressed in yeast BCY123 strain after 1 hr by Lineweaver-Burk plot method. A digest of the protocol:
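Human Topo II ATPase domain expressed in yeast BCY123 and purified. Assay buffer: 100 mM Tris-HCl pH 7.4, 20 mM KCl, 6 mM MgCl2. ATP at 250, 500, 800, 1,000 and 2000 µM at each fixed compound level (0, 5, 25, 50, 100 µM), 1 h at 37 °C. Phosphate read by malachite green at 620 nm.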

Assay [13] relates to Nucleic Acid. The assay is described as follows: Binding affinity to Escherichia coli pBR322 DNA assessed as DNA intercalation activity compound preincubated for 10 mins before enzyme addition by DNA unwinding assay in presence of topoisomerase 1. The format is nucleic-acid assay.
The target of assay [14] is T2, DNA topoisomerase (Bos taurus). Kind of assay: Induction of calf thymus Topo 1-pBR322 DNA cleavage complex formation assessed as nicked DNA formation after 30 mins by agarose gel electrophoresis. A digest of the protocol:
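Calf thymus Topo I (10 units) with 0.1 µg supercoiled pBR322 and 0.5–50 µM compound in Topo I buffer (pH 7.5) for […]. Complexes trapped with SDS then NaEDTA, followed by proteinase K for 30 min at 45 °C. Samples run on 1% agarose gel containing 0.5 µg/mL ethidium bromide. Nicked DNA quantified by optical density.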

Sequence of DNA topoisomerase 2-alpha (Homo sapiens) (P11388 whole entry, the tested form may be a part): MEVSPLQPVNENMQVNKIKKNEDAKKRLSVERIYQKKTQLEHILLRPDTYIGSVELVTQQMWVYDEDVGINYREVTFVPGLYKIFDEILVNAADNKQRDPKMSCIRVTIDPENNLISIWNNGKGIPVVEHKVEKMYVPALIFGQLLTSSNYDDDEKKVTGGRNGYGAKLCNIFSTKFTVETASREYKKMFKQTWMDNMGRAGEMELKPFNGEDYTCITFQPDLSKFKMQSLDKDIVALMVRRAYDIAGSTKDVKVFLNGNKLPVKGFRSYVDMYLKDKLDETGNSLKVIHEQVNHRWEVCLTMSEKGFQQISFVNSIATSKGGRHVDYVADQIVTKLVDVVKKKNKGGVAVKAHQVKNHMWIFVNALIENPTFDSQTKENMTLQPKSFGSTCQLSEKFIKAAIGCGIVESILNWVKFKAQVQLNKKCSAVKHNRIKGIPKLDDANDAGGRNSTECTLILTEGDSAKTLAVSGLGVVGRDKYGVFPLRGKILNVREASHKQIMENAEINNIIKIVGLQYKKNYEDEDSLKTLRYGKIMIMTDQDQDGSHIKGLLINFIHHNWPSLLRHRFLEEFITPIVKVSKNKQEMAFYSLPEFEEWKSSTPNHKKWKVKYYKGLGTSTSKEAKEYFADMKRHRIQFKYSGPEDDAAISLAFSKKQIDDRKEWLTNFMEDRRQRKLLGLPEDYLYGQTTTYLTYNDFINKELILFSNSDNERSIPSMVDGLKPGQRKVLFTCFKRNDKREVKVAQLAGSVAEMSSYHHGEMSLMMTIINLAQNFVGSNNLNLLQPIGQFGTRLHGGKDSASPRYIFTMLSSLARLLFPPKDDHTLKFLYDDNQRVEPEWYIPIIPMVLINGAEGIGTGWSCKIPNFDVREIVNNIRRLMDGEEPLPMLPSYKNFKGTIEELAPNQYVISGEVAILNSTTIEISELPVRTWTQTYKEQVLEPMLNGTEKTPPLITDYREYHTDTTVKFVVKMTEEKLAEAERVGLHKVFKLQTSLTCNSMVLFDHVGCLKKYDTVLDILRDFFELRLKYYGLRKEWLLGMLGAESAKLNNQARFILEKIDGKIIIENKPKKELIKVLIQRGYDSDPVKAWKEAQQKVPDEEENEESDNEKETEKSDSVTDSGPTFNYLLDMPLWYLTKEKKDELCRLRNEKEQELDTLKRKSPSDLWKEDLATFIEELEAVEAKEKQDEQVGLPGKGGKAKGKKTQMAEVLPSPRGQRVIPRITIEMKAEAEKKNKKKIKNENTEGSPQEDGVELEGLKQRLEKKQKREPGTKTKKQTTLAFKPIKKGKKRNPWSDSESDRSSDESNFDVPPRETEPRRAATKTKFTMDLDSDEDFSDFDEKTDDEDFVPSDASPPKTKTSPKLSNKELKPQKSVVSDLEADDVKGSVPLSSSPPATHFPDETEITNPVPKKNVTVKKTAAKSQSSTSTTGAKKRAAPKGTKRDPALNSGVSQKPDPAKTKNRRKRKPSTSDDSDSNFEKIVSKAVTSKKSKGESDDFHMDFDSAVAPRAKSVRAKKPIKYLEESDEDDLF

A word on the pIC50: it is the negative decadic logarithm of the IC50, by convention in mol/L. A lower pIC50 goes with a high IC50. Turning to `CN(C)CCCCn1c2cc(=O)c3ccccc3c-2nc2ccccc21`, the “Topo I relaxation inhibition (active/not active)” value in assay [1] is “Active”. Besides, the “Topo 2 inhibition (active/not active)” value in assay [2] is “Active”. The pIC50 in assay [3] is 6.42; with K562 it was 5.33; with HeLa it was 4.67; in the assay with A549 it was 4.79. For the same compound, the Activity entry in assay [4] and in assay [7] was “Dose-dependent effect” in each case. In [5], the fold change (FC) was determined as 2.5. Further, the outcome (in assay [6]; with Nucleic Acid [9]) was Active. For the same compound, the result in assay [8] was inactive. The Kapp in the assay on Calf thymus DNA was 4.83 ×10⁵ /M.

By inhibition is commonly meant the drop in the measured response relative to a control, in per cent. With `COc1ccc2c3nc4ccc(OC)cc4n(CCCN(C)C)c-3cc(=O)c2c1`, the “Topo 2 inhibition (active/not active)” value in assay [10] was “Active”. For the same compound, the pIC50 in [3] was 7.05; with K562, 5.06; with HeLa, 4.74; with A549, 4.58. The values for the inhibition in assay [11] and in [12] were 78% and “Dose-dependent effect”, respectively.

Turning to `CC[n+]1c(-c2ccccc2)c2cc(N)ccc2c2ccc(N)cc21`, the Activity result with Nucleic Acid [13] was “Dose-dependent effect”.

With `CC[C@@]1(O)C(=O)OCc2c1cc1n(c2=O)Cc2cc3ccccc3nc2-1` [CAMPTOTHECIN], the pIC50 was 7.15 in assay [3], 5.27 with K562, 4.93 with HeLa and 4.58 in the assay on A549. Moreover, the Activity entry in [14] and in assay [7] was “Dose-dependent effect” in each case.
